Compounds with a hit are over-represented: about 1.5% of the library has one in this group of screens.
S100A4 inh HTS: inhibitors of human S100A4 binding to myosin IIA peptide. 360,000 compounds, 0.14% hits. inhibition, % at 10.7 µM. P26447. AID 652163. S100A4/TAMRA-MyoIIA peptide fluorescence polarization;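 active = mean inhibition of at least 70% across replicates, with every replicate also reaching that level; inconclusive = mean inhibition reaches 70% but some replicates fall short; inactive = mean inhibition below 70%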
Target sequence (P26447 whole entry, looked up): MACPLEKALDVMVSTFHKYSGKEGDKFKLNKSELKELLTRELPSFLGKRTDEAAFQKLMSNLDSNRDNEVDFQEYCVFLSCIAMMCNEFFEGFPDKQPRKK
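Material: human S100A4 monomer with TAMRA-labelled myosin IIA peptide; buffer or medium: HEPES pH 7.2 with CaCl2, KCl, NaCl, DTT, Triton; compound dosing: one concentration per compound; schedule: 5 min incubation before reading; benchmarks: neutral control DMSO, positive control TFP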
dFosB activator: enhances mouse delta FosB homodimer DNA binding; purified delta FosB, TAMRA-CDK5 oligo fluorescence polarization; percent of positive-control signal above neutral wells; activation, % at 25 µM; 340,000 compounds, 0.99% hits; AID 493131;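 active = mean activation above about 17%, with every replicate also reaching it, limit read from the data, passing the limit was not always enough; inconclusive = only one of the two conditions met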
RAD54 branch: inhibitors of human RAD54 branch migration | Q92698 | RAD54 Holliday junction branch migration, FAM/BHQ fluorescence | inhibition, % at 10.4 µM | 360,000 compounds, 0.14% hits;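 active = mean normalized replicate activity at least 40 and at least half of replicates scoring 40 or more; inconclusive = only one of the two criteria met; inactive = mean below 40 and under half of replicates reaching 40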;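 also: 0% = median of neutral control wells and 100% = median of positive control wells; inhibitors cause a drop in the FAM fluorescence signal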
MLL AF4-AF9 inh: blocks AF4 peptide binding to human AF9. P42568. AID 651704. inhibition, % at 10 µM. 350,000 compounds, 0.47% hits. AlphaScreen, biotin-AF4 peptide binding to FLAG-AF9;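 active = every replicate reaching a set inhibition limit, whatever the replicate mean, cut at about 25% in these data; inconclusive = mean inhibition reaches that limit but some replicates miss it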;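 also: 0% = plate neutral control median and 100% = total signal loss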
Target sequence (P42568 whole entry, looked up): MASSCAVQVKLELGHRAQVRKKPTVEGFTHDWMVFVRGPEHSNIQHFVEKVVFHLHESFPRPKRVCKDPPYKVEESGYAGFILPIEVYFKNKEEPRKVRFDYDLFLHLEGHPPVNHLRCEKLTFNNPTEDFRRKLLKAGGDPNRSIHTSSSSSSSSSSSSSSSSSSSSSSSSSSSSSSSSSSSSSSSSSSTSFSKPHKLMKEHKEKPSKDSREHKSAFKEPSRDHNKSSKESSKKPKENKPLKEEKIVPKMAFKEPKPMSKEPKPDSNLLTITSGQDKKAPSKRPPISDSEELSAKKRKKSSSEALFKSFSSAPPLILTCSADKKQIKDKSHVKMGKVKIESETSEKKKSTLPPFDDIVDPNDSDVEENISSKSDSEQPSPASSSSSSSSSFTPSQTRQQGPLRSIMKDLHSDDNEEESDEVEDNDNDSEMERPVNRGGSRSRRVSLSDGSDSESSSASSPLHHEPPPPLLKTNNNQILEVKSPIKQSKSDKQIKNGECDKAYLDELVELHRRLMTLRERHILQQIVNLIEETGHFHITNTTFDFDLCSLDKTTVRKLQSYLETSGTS
RAD52 anneal inh: RAD52 (human) annealing inhibition | P43351 | recombinant RAD52 DNA annealing, FRET fluorescence | inhibition, % at 18.7 µM | 360,000 compounds, 0.46% hits;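 active = every replicate showing at least 50% inhibition; inconclusive = mean inhibition at least 50% but not in every replicate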
* marks the source's active call; other numbers are inactive results; i = inactive; u = inconclusive; x = no result shown.

SMILES	S100A4 inh HTS	dFosB activator	RAD54 branch	MLL AF4-AF9 inh	RAD52 anneal inh
Cc1nc(SCC(=O)Nc2c(C)nn(C)c2C)c2cnn(-c3ccccc3)c2n1	x	7.1	-11.7	x	x
CN1[C@H](C(=O)NC2Cc3ccccc3C2)[C@@H](CO)[C@@H]2Cn3c(ccc(C4=CCCC4)c3=O)[C@@H]21	-4.6	x	-13.7	-0.1	-34.7
Cc1cc(-n2c(SCC(=O)NCCC3=CCCCC3)nc3n[nH]c(C)c3c2=N)ccc1Cl	-3.7	0.3	2.8	-0.6	-7.4
C[C@@H]1CCCCO[C@H](CN(C)Cc2ccc3c(c2)OCO3)[C@@H](C)CN([C@@H](C)CO)C(=O)c2cc(NC(=O)Nc3ccc(C(F)(F)F)cc3)ccc2O1	4.2	x	3.4	10.8	61.2*
CN(C)c1ccc2c(c1)[C@@H]1C[C@H](CC(=O)NCCN3CCCCC3)O[C@@H](CO)[C@@H]1O2	-1.9	x	13.2	14.6	40.2
NCCCNCCCCNCCCN	2.4	-1.3	3.5	u	110.7*
COCCNC(=O)C[C@H]1CC[C@@H]2[C@@H](COc3ccc(NC(=O)C4CCCC4)cc3C(=O)N2C)O1	6.9	x	4.3	-0.5	-2.9
CCCCCCn1c(SCC(=O)Nc2cc(C)on2)nc2ccccc2c1=O	x	13.3	x	x	x
C=CC(=O)Nc1cccc(Oc2ccnc3[nH]ccc23)c1	x	4.5	-4.5	x	x
CCCN1[C@H](CO)[C@H](c2ccc(C3=CCCCC3)cc2)[C@@H]1CNS(C)(=O)=O	80.3*	x	x	3.9	-21.3
CCOC(=O)c1c(N)n(-c2ccc(N)cc2)c2nc3ccccc3nc12	-1.5	0.3	x	0.0	-2.9
O=C(Nc1ccccc1F)N[C@@H]1CC[C@@H](CCNS(=O)(=O)c2ccccc2)O[C@H]1CO	-0.3	x	-0.6	-3.3	-0.3
Cc1ccc(C23OCCN2CCn2nc4ccccc4c23)cc1 (stereo unspecified)	-4.5	-0.4	-1.8	-6.8	4.2
O=C(C[C@@H]1CC[C@H]2[C@@H](COC[C@H](O)CN2S(=O)(=O)c2ccc(F)cc2)O1)NCC1CCCCC1	-24.6	x	5.8	36.1*	89.1*
COCC(=O)Nc1ccc2c(c1)C(=O)N(C)C[C@H](OC)[C@H](C)CN(C(=O)C1CCCC1)[C@@H](C)CO2	5.1	x	-7.1	-3.1	-2.7
O=C1O[C@@H](c2ccccc2)[C@@H](c2ccccc2)N2[C@@H](c3ccccc3OCCO)[C@]3(C(=O)Nc4ccc(C#CCCO)cc43)[C@@H](C(=O)N3CCCCCCC3)[C@H]12	-5.8	x	-3.4	-2.6	72.7*
COc1ccc(S(=O)(=O)Nc2cccc3c2O[C@@H](CN(C)S(=O)(=O)c2c(C)noc2C)[C@H](C)CN([C@@H](C)CO)C3=O)cc1	127.2*	x	2.8	-3.7	-6.2
COc1ccc(C2CC(=O)Oc3c(C(CCN4CCCCC4)c4ccc(N(C)C)cc4)c(OC)cc(OC)c32)cc1 (stereo unspecified)	-3.3	-1.5	4.3	44.2*	18.7
COCCCNC(=O)/C=C1\Sc2ccccc2N(Cc2ccccc2F)C1=O	-5.2	-5.1	6.8	-39.8	-10.1
CNC[C@@H]1OCCCC[C@@H](C)Oc2ccc(NS(=O)(=O)c3cccs3)cc2C(=O)N([C@H](C)CO)C[C@H]1C	101.4*	x	-4.4	-29.2	-85.3
C[C@@H]1CN([C@H](C)CO)C(=O)c2cc(N(C)C)ccc2O[C@H]1CN(C)Cc1ccc(Oc2ccccc2)cc1	4.4	x	2.9	39.8*	-8.1
O=C(C[C@H]1CC[C@@H]2[C@H](COC[C@H](O)CN2S(=O)(=O)c2ccc(F)cc2)O1)NCC1CCCCC1	-4.0	x	3.6	28.2*	59.2*
Cc1ccc(S(=O)(=O)c2nc(Nc3ccccc3C#N)sc2Cl)cc1	-3.4	-5.4	x	0.1	-10.2
CCCCn1c(N)c(N(CCOC)C(=O)C2CCN(S(=O)(=O)c3ccccc3)CC2)c(=O)[nH]c1=O	-4.3	5.1	1.2	-1.1	-9.5
C/C(=N\NC(=O)c1cc(-c2ccc(Cl)s2)[nH]n1)c1ccncc1	0.9	-8.9	-1.6	43.3*	-14.4
SMILES	S100A4 inh HTS	dFosB activator	RAD54 branch	MLL AF4-AF9 inh	RAD52 anneal inh
COc1ccccc1-c1cnc2c(c1)C(=O)N([C@@H](C)CO)C[C@@H](C)[C@@H](CN(C)C(=O)c1ccccc1)O2	x	x	-0.7	x	x
Cc1noc(C)c1S(=O)(=O)Nc1ccc2c(c1)CC(=O)N([C@@H](C)CO)C[C@@H](C)[C@H](CN(C)C(=O)Nc1cccc3ccccc13)O2	1.4	x	9.9	7.2	13.0
CC(CCC(C)C(C)(C)C)[C@@H]1CC[C@H]2C3C[C@H](OS(O)(=S)=S)[C@H]4C[C@H](OS(O)(=S)=S)[C@@H](OS(O)(=S)=S)C[C@]4(C)[C@H]3CC[C@]12C (stereo partly specified) (tested in a mixture with another compound)	x	-11.2	110.2*	x	x
C[C@@H](NC(=O)C[C@@H]1CC[C@H](NC(=O)C2CCC2)[C@H](CO)O1)c1ccccc1	106.5*	x	-6.0	0.6	10.5
COc1ccc(C#Cc2ccc3c(c2)[C@@H]2[C@@H](CCN2C(=O)c2ccncc2)[C@@H](CO)N3C)cc1	-12.5	x	15.6	2.6	62.3*
Cc1ccc2[nH]c3nc(N/N=C/c4cccc(O)c4)nnc3c2c1	0.6	21.1*	-10.5	-0.7	-14.8
COc1ccc(NC(=O)Nc2ccc3c(c2)CC(=O)N([C@H](C)CO)C[C@@H](C)[C@H](CN(C)C(=O)Nc2c(C)noc2C)O3)cc1	x	x	6.8	x	x
CC(C)C(=O)Nc1ccc2c(c1)C(=O)N(C)[C@H]1CC[C@H](CC(=O)NCC3CC3)O[C@@H]1CO2	-11.5	x	0.8	-3.0	-5.5
CCCCOc1ccc(C(=O)NC2CCCCN(CCC)C2=O)cc1 (stereo unspecified)	1.2	x	x	x	-26.5
COc1cc2nc(N(CCCN(C)C)C(=O)c3ccc(S(=O)(=O)N(C)C4CCCCC4)cc3)sc2cc1OC	0.9	9.9	23.4	9.8	45.2
CCC(=O)Nc1ccc(NC(=O)c2oc3ccccc3c2C)cc1	-16.3	4.2	-3.2	1.0	-1.6
O=C(C[C@@H]1CC[C@@H]2[C@H](COC[C@H](O)CN2S(=O)(=O)c2ccc(F)cc2)O1)NCC1CC1	-0.9	x	-5.5	1.2	2.9
CCN1CCN(Cc2ccc(NC(=O)c3ccc(C)c(NC(=O)c4ccno4)c3)cc2C(F)(F)F)CC1	-2.6	-16.7	-9.5	5.6	8.1
C[C@@H]1CCCCO[C@H](CN(C)Cc2ccc3c(c2)OCO3)[C@@H](C)CN([C@@H](C)CO)C(=O)c2cc(NS(=O)(=O)c3ccc(Cl)cc3)ccc2O1	-6.0	x	-1.3	14.6	61.5*
C[C@H]1CN([C@@H](C)CO)C(=O)c2cccc(NC(=O)C3CC3)c2O[C@@H]1CN(C)Cc1ccc2c(c1)OCO2	122.4*	x	5.1	-1.3	3.2
O=S(=O)(c1ccccc1)N1CCN(c2cc(-c3ccccc3)nc3ncnn23)CC1	x	6.6	2.4	x	x
CCOC(=O)c1c(NC(=O)c2ccccc2N(C)S(=O)(=O)c2ccccc2)sc2c1CCCC2	5.3	-1.7	-1.3	1.2	-1.3
CN(C)C(=O)c1ccc(-c2ccccc2[C@@H]2[C@@H](CO)N(C(=O)C3CCCC3)[C@H]2C#N)cc1	6.6	x	x	-1.7	58.0*
O=C(C[C@@H]1CC[C@@H]2[C@H](COC[C@@H](O)CN2S(=O)(=O)c2ccc(F)cc2)O1)NCC1CCCCC1	18.3	x	0.6	u	71.2*
